Experiments:
MCF7 = experiment: Cytotoxicity against human MCF7 cells assessed as reduction in cell growth incubated for 96 hrs by MTT assay; format: functional, cell-based; settings: MCF7, 96 h
Summary of the method: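 Growth inhibition of human breast carcinoma cells, reported as IC50; run in duplicate or triplicate.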

Tubulin = experiment: Inhibition of tubulin polymerization (unknown origin) incubated for 15 mins followed by GTP addition and measured for 20 mins by spectrophotometry; format: protein-complex assay, Homo sapiens
Summary of the method: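 Tubulin assembly assay with tubulin at 10 µM. IC50 for inhibition of polymerization; run in duplicate or triplicate.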

Tubulin (Homo sapiens) = Tubulin (Homo sapiens) (UniProt P68371+Q9H4B7+P0DPH7+P68366+Q13509+Q71U36+P04350+Q3ZCM7+P07437+P68363+Q9BQE3+Q6PEY2+Q13885+Q9BVA1+Q9BUF5); experiment: Inhibition of [3H]colchicine binding to tubulin (unknown origin) at 5 uM incubated for 10 mins by DEAE-cellulose filter method relative to control; format: protein-complex assay

| Compound | IC50 (MCF7) [µM] | IC50 (Tubulin) [µM] | inhibition (Tubulin (Homo sapiens)) [%] |
| --- | --- | --- | --- |
| COc1cc(C(=O)c2cn(-c3ccccc3)cc2-c2ccc(N)cc2)cc(OC)c1OC | 0.009 | 1.2 |  |
| COc1cc(C(=O)c2cn(-c3ccccc3[N+](=O)[O-])cc2-c2ccccc2)cc(OC)c1OC | 5 | > 20 |  |
| COc1cc(C(=O)c2cn(-c3cccc(C)c3)cc2-c2cccc([N+](=O)[O-])c2)cc(OC)c1OC | 0.88 | > 20 | 4.2 |
| COc1cc(C(=O)c2cn(-c3ccc([N+](=O)[O-])cc3)cc2-c2ccccc2)cc(OC)c1OC | 4 | 3.3 | 18 |
| COc1cccc(-n2cc(C(=O)c3cc(OC)c(OC)c(OC)c3)c(-c3ccccc3)c2)c1 | 0.5 | 1.6 | 25 |
| COc1cc(C(=O)c2cn(-c3cccc(C)c3)cc2-c2ccc([N+](=O)[O-])cc2)cc(OC)c1OC | 0.78 | > 20 | 10 |
| COc1cc(C(=O)c2cn(-c3ccccc3Cl)cc2-c2ccccc2)cc(OC)c1OC | 1.8 | > 20 |  |
| COc1cc(C(=O)c2cn(-c3ccccc3)cc2-c2cccc(Cl)c2)cc(OC)c1OC | 0.54 | 2.3 | 7.5 |
| COc1cc(C(=O)c2cn(-c3ccc(F)cc3)cc2-c2cccc(N)c2)cc(OC)c1OC | 0.053 | 0.41 | 68 |
| COc1cc(C(=O)c2cn(-c3ccc(C)cc3)cc2-c2ccccc2Cl)cc(OC)c1OC | 0.18 | 0.48 | 70 |
| COc1cc(C(=O)c2cn(-c3ccccc3)cc2/C=C/c2ccccc2)cc(OC)c1OC | 2.2 | > 20 |  |
| COc1cc(C(=O)c2cn(-c3ccccc3)cc2-c2cccc(Br)c2)cc(OC)c1OC | 0.95 | > 20 |  |
| COc1cc(C(=O)c2cn(-c3ccc(C)cc3)cc2-c2ccccc2F)cc(OC)c1OC | 0.044 | 0.78 | 80 |
| COc1cc(C(=O)c2cn(-c3cccc(N)c3)cc2-c2ccccc2Cl)cc(OC)c1OC | 0.04 | 0.63 | 79 |
| COc1cc(C(=O)c2cn(-c3cccc(N)c3)cc2-c2cccc([N+](=O)[O-])c2)cc(OC)c1OC | 0.51 | 1.7 | 32 |
| COc1cc(C(=O)c2cn(-c3ccc(C)cc3)cc2-c2cccc([N+](=O)[O-])c2)cc(OC)c1OC | 0.21 | 0.71 | 36 |
| COc1cc(C(=O)c2cn(-c3ccccc3C)cc2-c2ccccc2)cc(OC)c1OC | 2.2 | > 20 |  |
| COc1cc(C(=O)c2cn(-c3ccccc3)cc2-c2cc(F)ccc2F)cc(OC)c1OC | 0.23 | 1.3 | 24 |
| COc1cc(C(=O)c2cn(-c3cccc(N)c3)cc2-c2cccc(N)c2)cc(OC)c1OC | 0.06 | 0.88 | 70 |
| COc1cc(C(=O)c2cn(-c3ccccc3)cc2-c2ccccc2[N+](=O)[O-])cc(OC)c1OC | 0.049 | 0.73 | 61 |
| COc1cc(C(=O)c2cn(-c3ccccc3)cc2-c2c(F)cc(F)cc2F)cc(OC)c1OC | 0.18 | 0.51 | 27 |

| Compound | IC50 (MCF7) [µM] | IC50 (Tubulin) [µM] | inhibition (Tubulin (Homo sapiens)) [%] |
| --- | --- | --- | --- |
| COc1cc(C(=O)c2cn(-c3ccccc3)cc2-c2ccccc2Br)cc(OC)c1OC | 0.19 | 0.67 | 39 |
| COc1cccc(-c2cn(-c3ccccc3)cc2C(=O)c2cc(OC)c(OC)c(OC)c2)c1 | 0.18 | 0.45 | 27 |
| COc1cc(C(=O)c2cn(-c3cccc(F)c3)cc2-c2ccccc2[N+](=O)[O-])cc(OC)c1OC | 0.19 | 1.1 | 41 |
| COc1ccc(-n2cc(C(=O)c3cc(OC)c(OC)c(OC)c3)c(-c3ccccc3)c2)cc1 | 0.12 | 0.96 | 27 |
| COc1cc(C(=O)c2cn(-c3ccc(N)cc3)cc2-c2cccc([N+](=O)[O-])c2)cc(OC)c1OC | 0.26 | 3.8 | 18 |
| COc1cc(C(=O)c2cn(-c3cccc(C)c3)cc2-c2ccccc2F)cc(OC)c1OC | 0.19 | 0.79 | 57 |
| COc1cc(C(=O)c2cn(-c3ccc(F)cc3)cc2-c2ccccc2F)cc(OC)c1OC | 0.039 | 0.66 | 68 |
| COc1cc(C(=O)c2cn(-c3cccc(C)c3)cc2-c2cccc(N)c2)cc(OC)c1OC | 0.13 | 0.91 | 64 |
| COc1cc(C(=O)c2cn(-c3ccccc3)cc2-c2cccc([N+](=O)[O-])c2)cc(OC)c1OC | 0.05 | 0.94 | 12 |
| COc1cc(C(=O)c2cn(-c3ccccc3)cc2-c2ccccc2C)cc(OC)c1OC | 0.19 | 0.79 | 18 |
| COc1cc(C(=O)c2cn(-c3cccc(C)c3)cc2-c2ccccc2[N+](=O)[O-])cc(OC)c1OC | 0.22 | 1.2 | 41 |
| COc1cc(C(=O)c2cn(-c3cccc([N+](=O)[O-])c3)cc2-c2ccccc2)cc(OC)c1OC | 0.55 | > 20 | 12 |
| COc1ccc(Br)cc1-c1cn(-c2ccccc2)cc1C(=O)c1cc(OC)c(OC)c(OC)c1 | 2.2 | > 20 |  |
| COc1cc(C(=O)c2cn(-c3ccccc3)cc2-c2ccc([N+](=O)[O-])cc2)cc(OC)c1OC | 0.59 | > 20 |  |
| COc1cc(C(=O)c2cn(-c3ccc(N)cc3)cc2-c2ccccc2Cl)cc(OC)c1OC | 0.083 | 0.71 | 65 |
| COc1cc(C(=O)c2cn(-c3cccc(Cl)c3)cc2-c2ccccc2)cc(OC)c1OC | 0.15 | 2.1 | 37 |
| COc1ccccc1-n1cc(C(=O)c2cc(OC)c(OC)c(OC)c2)c(-c2ccccc2)c1 | 0.15 | 1.3 | 22 |
| COc1cc(C(=O)c2cn(-c3ccc(C)cc3)cc2-c2ccccc2[N+](=O)[O-])cc(OC)c1OC | 0.065 | 0.61 | 71 |
| COc1cc(C(=O)c2cn(-c3ccc(N)cc3)cc2-c2ccccc2[N+](=O)[O-])cc(OC)c1OC | 0.053 | 0.52 | 69 |
| COc1cc(C(=O)c2cn(-c3ccc(Br)cc3)cc2-c2ccccc2)cc(OC)c1OC | 0.02 | 0.66 | 78 |
| COc1cc(C(=O)c2cn(-c3ccccc3)cc2-c2ccccc2Cl)cc(OC)c1OC | 0.076 | 0.63 | 50 |

| Compound | IC50 (MCF7) [µM] | IC50 (Tubulin) [µM] | inhibition (Tubulin (Homo sapiens)) [%] |
| --- | --- | --- | --- |
| COc1cc(C(=O)c2cn(-c3cccc(N)c3)cc2-c2ccc([N+](=O)[O-])cc2)cc(OC)c1OC | 0.11 | 0.78 | 41 |
| COc1cc(C(=O)c2cn(-c3ccc(N)cc3)cc2-c2cccc(N)c2)cc(OC)c1OC | 0.078 | 0.87 | 59 |
| COc1cc(C(=O)c2cn(-c3ccc(F)cc3)cc2-c2cccc([N+](=O)[O-])c2)cc(OC)c1OC | 0.44 | > 20 | 11 |
| COc1cc(C(=O)c2cn(-c3cccc(Br)c3)cc2-c2ccccc2)cc(OC)c1OC | 0.078 | 1.9 | 23 |
| COc1cc(C(=O)c2cn(-c3ccc(N)cc3)cc2-c2ccc([N+](=O)[O-])cc2)cc(OC)c1OC | 0.26 | 1.8 | 23 |
| COc1cc(C(=O)c2cn(-c3ccc(F)cc3)cc2-c2ccccc2Cl)cc(OC)c1OC | 0.083 | 0.51 | 65 |
| COc1cc(C(=O)c2cn(-c3cccc(C)c3)cc2-c2ccccc2Cl)cc(OC)c1OC | 0.42 | 0.71 | 39 |
| COc1cc(C(=O)c2cn(-c3ccccc3N)cc2-c2ccccc2)cc(OC)c1OC | 3.8 | > 20 |  |
| COc1cc(C(=O)c2cn(-c3ccc(F)cc3)cc2-c2ccc([N+](=O)[O-])cc2)cc(OC)c1OC | 0.24 | > 20 | 0 |
| COc1cc(C(=O)c2cn(-c3ccccc3)cc2-c2ccc(Br)cc2)cc(OC)c1OC | 0.34 | 0.77 | 14 |
| COc1cc(C(=O)c2cn(-c3cccc(C)c3)cc2-c2ccc(N)cc2)cc(OC)c1OC | 0.018 | 0.33 | 88 |
| COc1cc(C(=O)c2cn(-c3ccccc3)cc2-c2ccc(Cl)cc2)cc(OC)c1OC | 0.29 | 1.2 | 23 |
| COc1cc(C(=O)c2cn(-c3ccc(Cl)cc3)cc2-c2ccccc2)cc(OC)c1OC | 0.14 | 1.7 | 42 |
| COc1ccc(-c2cn(-c3ccccc3)cc2C(=O)c2cc(OC)c(OC)c(OC)c2)cc1 | 0.07 | 0.48 | 42 |
| COc1cc(C(=O)c2cn(-c3cc(OC)c(OC)c(OC)c3)cc2-c2ccccc2)cc(OC)c1OC | > 5 | > 20 | 6.5 |
| COc1cc(C(=O)c2cn(-c3ccc(C)cc3)cc2-c2ccc([N+](=O)[O-])cc2)cc(OC)c1OC | 0.2 | 0.65 | 34 |
| COc1cc(C(=O)c2cn(-c3ccc(N)cc3)cc2-c2ccccc2)cc(OC)c1OC | 0.035 | 1.6 | 67 |
| COc1ccccc1-c1cn(-c2ccccc2)cc1C(=O)c1cc(OC)c(OC)c(OC)c1 | 0.19 | 0.55 | 31 |
| COc1cc(C(=O)c2cn(-c3ccc(N)cc3)cc2-c2ccccc2F)cc(OC)c1OC | 0.028 | 0.59 | 79 |
